ABCG2 block: inhibitors of human ABCG2 transporter, ABCB1 counter-screen | IgMXP3 cells, JC-1 efflux, flow cytometry | Q9UNQ0 | inhibition, % at 6.6 µM | 190,000 compounds, 0.1% hits | AID 1325;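 active means inhibition above 80%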;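 further: 0% = DMSO and 100% = nicardipine control wells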
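Read-out basis: Efflux inhibition in percent versus controls | Test system: ABCG2 IgMXP3 and barcoded ABCB1 CCRF-Adr cell mix | Quantity: 3 million cells/mL in well | Schedule: 10 min at 25 °C | Control set: Nicardipine as high control, DMSO as low control | Reagent: JC-1 as fluorescent efflux pump substrate | Signal: Flow cytometry of retained JC-1 fluorescence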
p47phox inh: p47phox (human) inhibition; 220,000 compounds, 0.53% hits; inhibition, % at 24.7 µM; AID 1274; p47phox/p22phox peptide binding, fluorescence polarization, 2 h;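 active means inhibition above about 30%, limit read from the data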;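 further: 0% = p47phox with labelled peptide and 100% = labelled peptide alone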
Target sequence (P14598 whole entry, looked up): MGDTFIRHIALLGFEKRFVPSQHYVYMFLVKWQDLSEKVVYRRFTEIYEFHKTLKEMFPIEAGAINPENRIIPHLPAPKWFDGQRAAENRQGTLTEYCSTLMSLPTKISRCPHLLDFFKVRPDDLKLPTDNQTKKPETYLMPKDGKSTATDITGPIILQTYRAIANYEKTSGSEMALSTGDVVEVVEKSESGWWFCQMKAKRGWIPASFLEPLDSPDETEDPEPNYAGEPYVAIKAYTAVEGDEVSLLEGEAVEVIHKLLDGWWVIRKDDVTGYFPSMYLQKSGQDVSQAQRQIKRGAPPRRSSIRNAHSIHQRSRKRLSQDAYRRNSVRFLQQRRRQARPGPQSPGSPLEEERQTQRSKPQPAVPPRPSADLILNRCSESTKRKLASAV
ABCB1 inh: blocks JC-1 efflux by human ABCB1 transporter. CCRF-Adr cells, flow cytometry. inhibition, % at 6.6 µM. AID 1326. 190,000 compounds, 0.067% hits; in the data active means inhibition above about 40%;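 further: 0% = vehicle and 100% = reference inhibitor; higher value means more JC-1 retained so stronger ABCB1 efflux block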
Diaphorase act: activates diaphorase or chemically reduces, flagging diaphorase assay artifacts. activation factor at 20 µM. Diaphorase/resazurin coupled assay, resorufin fluorescence, 16 min; active compounds read high; 1 = vehicle wells, 0 = NADH-free wells. 190,000 compounds, 0.005% hits. AID 1229;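 active means diaphorase activity raised at least twofold by the compound at 20 µM; inactive means activation factor below 2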
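Assay system: Purified diaphorase enzyme from Clostridium kluyveri | Amount: Enzyme 0.07 U/mL final | Dosing: Compound 20 µM once, DMSO 1% | Timing: 16 min reaction at room temperature | Detection: Fluorescence, excitation 544 nm and emission 590 nm | Evaluation: Higher resorufin formation from activation or reduction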
Efa HMGR inh: inhibitors of class II HMG-CoA reductase from Enterococcus faecalis; 190,000 compounds, 0.41% hits; inhibition, % at 10 µM; purified E. faecalis HMGR, NADPH absorbance 340 nm kinetic; AID 1066;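 active means inhibition above a set limit, the median over all tested compounds plus 3 SD, cut at about 9.5% in these data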;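 further: enzyme runs in reverse so mevalonate oxidation gives rising NADPH absorbance; 0% = complete reaction with DMSO and 100% = background rate lacking mevalonate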
Diaphorase inh: diaphorase inhibition or chemical oxidation counter-screen | diaphorase resazurin-to-resorufin fluorescence, NADH, 16 min; bacterial (C. kluyveri) enzyme, not human | inhibition, % at 20 µM | 190,000 compounds, 0.69% hits;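 active means primary screen inhibition at 20 µM above a set limit, cut at about 50% in these data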;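 further: plate controls were DMSO with full reaction for no effect and wells lacking NADH for full effect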
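Assay system: diaphorase enzyme from Clostridium kluyveri; Input: enzyme working solution with 0.14 U/mL diaphorase; Timing: 16 min at room temperature; Technique: resorufin fluorescence, excitation 544 nm, emission 590 nm; Benchmarks: positive control minus NADH, DMSO neutral control.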
ABCB1 confirm: confirmation of human ABCB1 transporter inhibitors, ABCG2 counter-screen. shares compounds with ABCG2 block. 270 compounds, 7% hits. CCRF-Adr cells, JC-1 efflux, flow cytometry. inhibition, % at 6.6 µM. AID 1451;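 active means inhibition of pump activity above 50%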;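 further: 0% = DMSO and 100% = nicardipine full pump inhibition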
ABCG2 single pt: inhibits human ABCG2 efflux, confirmed at single point | inhibition, % at 6.6 µM | AID 1453 | 270 compounds, 6% hits | shares compounds with ABCG2 block | IgMXP3 cells, JC-1 efflux, flow cytometry;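 active means inhibition above 50%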;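 further: 0% = DMSO wells and 100% = nicardipine pump inhibitor wells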
IgMXP3 autofluor: counter-screen for ABCG2 inhibitors: compound fluorescence in IgMXP3 cells | shares compounds with ABCG2 block | compound autofluorescence 488/530 nm, flow; active compounds read high | fluorescence at 6.6 µM | 270 compounds, 30% hits | AID 1480;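 active means fluorescence in ABCG2-expressing cells above the plate's control-well mean plus 3 SD, cut at about 15 in these data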;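 further: median cell fluorescence with compound minus that of DMSO-treated control cells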
CCRF autofluor: CCRF-Adr autofluorescence flag for ABCB1 confirmation; shares compounds with ABCG2 block; CCRF-Adr cells, compound autofluorescence 488/530 nm, flow cytometry; active compounds read high; fluorescence at 6.6 µM; 270 compounds, 30% hits; AID 1483;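 active means fluorescence beyond the plate control mean plus 3 SD, with a fluorescence-to-maximum score over 2, cut at about 25 in these data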
Numbers without * were called inactive; nt = no result shown; + = active, no number. The list is not random: actives were taken first. Their share in the collection is about 1.6%.

SMILES	ABCG2 block	p47phox inh	ABCB1 inh	Diaphorase act	Efa HMGR inh	Diaphorase inh	ABCB1 confirm	ABCG2 single pt	IgMXP3 autofluor	CCRF autofluor
N#CC(=C=[N-])c1nc2ccccc2nc1-[n+]1cccc(NC(=O)c2cccs2)c1	nt	48*	nt	nt	nt	nt	nt	nt	nt	nt
O=S1(=O)CC(O)C(Nc2ccccc2)C1 (stereo unspecified)	6	-13	1	0.8	0	16	nt	nt	nt	nt
O=C(NCCC(=O)N1CCN(c2ncccn2)CC1)c1ccccc1	5	-1	1	1	0	3	nt	nt	nt	nt
CCN(CC)C(=O)CSc1nc2c(sc(=S)n2CC)c(=O)n1-c1ccccc1	5	-6	3	0.8	0	22	nt	nt	nt	nt
CCOc1ccc(-n2c(=S)sc3c(=O)[nH]c(SCC(=O)NC(C)CC)nc32)cc1 (stereo unspecified)	-1	-39	0	0.7	1	32	nt	nt	nt	nt
CC(C(=O)Nc1ccc(S(=O)(=O)N2CCOCC2)cc1)N1CCN(c2ccccn2)CC1 (stereo unspecified)	3	-6	0	0.9	13*	6	nt	nt	nt	nt
COc1ccc(S(=O)(=O)NC2(C(F)(F)F)N=C(c3ccccc3)NC2=O)cc1 (stereo unspecified)	0	3	0	1	-3	5	nt	nt	nt	nt
CCOC(=O)C1=C(CNCc2ccc(C)cc2)NC(=O)NC1c1cc(C)ccc1C (stereo unspecified)	25	-6	40	0.8	-5	19	15	13	-1.8	-4.6
COc1ccc(OCC(=O)N2CCN(C(=O)c3ccc([N+](=O)[O-])cc3)CC2)cc1	1	1	0	1	0	-4	nt	nt	nt	nt
CCOC(=O)c1cc(-c2ccc(Cl)cc2)nc2onc(C)c12	83*	1	1	0.8	0	17	2	37	2.5	9.5
CC(C)c1ccc(C(CC(=O)c2ccc(Cl)cc2)C(=O)O)cc1 (stereo unspecified)	1	9	0	1	-1	-3	nt	nt	nt	nt
CSC1=NSC2=NC(=O)/C(=C/c3coc4ccc(O)cc4c3=O)C(=N)N12	1	-54	+	0.6	5	44	nt	nt	nt	nt
CCCCCCCCNC(=O)c1cccnc1SCC(=O)Nc1ccccc1OC	92*	-14	5	1.1	-7	-15	24	40	-1.7	-0.54
CCC(C)c1ccc(NC(=S)NCCn2cc(Br)cn2)cc1 (stereo unspecified)	126*	23	7	0.7	-10	26	1	34	-1.7	-3.2

Bioassay records from PubChem BioAssay.
